# Reference: ChEMBL document CHEMBL1909617, “Bioactive dammarane-type saponins from Operculina turpethum” (J Nat Prod, 2011)
# Experiments:
# [1] = Cytotoxicity against human embryo L02 cells assessed as cell viability after 48 hrs by MTT assay; assay type: cell-based; conditions: read-out: MTD
# Method in brief: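 Human embryo liver L-02 cells in RPMI-1640 with 10% heat-inactivated FBS, penicillin, streptomycin and L-glutamine, seeded at 2 × 10^4 cell/mL and grown 24 h at 37 C, 5% CO2. Medium replaced by serial dilutions of compound (from 1 mg/mL DMSO stock), 48 h exposure. MTT added for 4 h, formazan dissolved in DMSO, OD 570 nm. Viability = OD(compound)/OD(control) × 100; maximum nontoxic concentration derived.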
# [2] = Cytoprotective activity in human embryo L02 cells assessed as inhibition of D-galactosamine-induced cytotoxicity at 12.5 ug/ml treated for 1 hr prior to D-galactosamine challenge measured after 48 hrs by MTT assay relative to control; assay type: functional
# Method in brief: (§1)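 L-02 human embryo liver cells in RPMI-1640 with 10% heat-inactivated FBS, penicillin, streptomycin, L-glutamine; seeded 2 × 10^4 cells/mL, grown 24 h at 37 °C, 5% CO2. Fresh medium with compound (diluted from 1 mg/mL DMSO stock) for 1 h, then 5 mM D-GalN for 48 h. MTT read at 570 nm; inhibition (%) = (OD compound − OD GalN control)/(OD blank − OD control) × 100; n = 3, mean ± SD.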
# [3] = Cytoprotective activity in human embryo L02 cells assessed as inhibition of D-galactosamine-induced cytotoxicity at 6.25 ug/ml treated for 1 hr prior to D-galactosamine challenge measured after 48 hrs by MTT assay relative to control; assay type: functional; method in brief: as §1
# [4] = Cytoprotective activity in human embryo L02 cells assessed as inhibition of D-galactosamine-induced cytotoxicity at 3.13 ug/ml treated for 1 hr prior to D-galactosamine challenge measured after 48 hrs by MTT assay relative to control; assay type: functional; method in brief: as §1
# [5] = Cytoprotective activity in human embryo L02 cells assessed as inhibition of D-galactosamine-induced cytotoxicity at 1.56 ug/ml treated for 1 hr prior to D-galactosamine challenge measured after 48 hrs by MTT assay relative to control; assay type: functional; method in brief: as §1
SMILES,MNTC at 48 h [1] [µg/mL],inhibition at 12.5 µg/mL [2] [%],inhibition at 6.25 µg/mL [3] [%],inhibition at 3.13 µg/mL [4] [%],inhibition at 1.56 µg/mL [5] [%]
CC(C)[C@]1(CO)CC[C@@](C)([C@H]2[C@H](O)C[C@]3(C)[C@@H]2CC[C@@H]2[C@@]4(C)CC[C@H](O[C@@H]5O[C@H](CO)[C@@H](O)[C@H](O)[C@H]5O[C@@H]5O[C@H](CO)[C@@H](O)[C@H](O)[C@H]5O)C(C)(C)[C@@H]4CC[C@]23C)O1 [OPERCULINOSIDE A],12.5,46.7,-14.7,-22.8,
CC(C)[C@]1(CO[C@@H]2O[C@H](CO)[C@@H](O)[C@H](O)[C@H]2O)CC[C@@](C)([C@H]2[C@H](O)C[C@]3(C)[C@@H]2CC[C@@H]2[C@@]4(C)CC[C@H](O[C@@H]5O[C@H](CO)[C@@H](O)[C@H](O)[C@H]5O[C@@H]5O[C@H](CO)[C@@H](O)[C@H](O)[C@H]5O)C(C)(C)[C@@H]4CC[C@]23C)O1 [OPERCULINOSIDE B],100,-6.9,10.4,3.5,
CC(C)(O)[C@@H]1CC[C@@](C)([C@H]2[C@H](O)C[C@]3(C)[C@@H]2CC[C@@H]2[C@@]4(C)CC[C@H](O[C@@H]5O[C@H](CO)[C@@H](O)[C@H](O)[C@H]5O[C@@H]5O[C@H](CO)[C@@H](O)[C@H](O)[C@H]5O)C(C)(C)[C@@H]4CC[C@]23C)O1 [OPERCULINOSIDE C],50,44.1,69.5,16.7,
CC(C)(O[C@@H]1O[C@H](CO)[C@@H](O)[C@H](O)[C@H]1O)[C@@H]1CC[C@@](C)([C@H]2[C@H](O)C[C@]3(C)[C@@H]2CC[C@@H]2[C@@]4(C)CC[C@H](O[C@@H]5O[C@H](CO)[C@@H](O)[C@H](O)[C@H]5O[C@@H]5O[C@H](CO)[C@@H](O)[C@H](O)[C@H]5O)C(C)(C)[C@@H]4CC[C@]23C)O1 [OPERCULINOSIDE D],100,22.2,6.3,5.5,
COc1cc(C2Oc3cc([C@H]4Oc5cc(O)cc(O)c5C(=O)[C@@H]4O)ccc3OC2CO)ccc1O (stereo not given in full) [SILIBININ],6.25,,28.2,33.4,10.1
